Screens: PubChem, The Scripps Research Institute Molecular Screening Center
Compounds with a hit are over-represented: about 3.3% of the library has one in this group of screens.
rCAG binder = binds r(CAG) RNA repeats | r(CAG) RNA repeat, TO-PRO-1 dye displacement fluorescence | inhibition, % at 3 µM | actives 1.3% (n = 370,000) | AID 651821;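 active means inhibition above the plate cutoff, the mean of all test compounds on that plate plus 3 SD, cut at about 35% in these data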;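 further: 0% = DMSO alone and 100% = 100 µM mitoxantrone as full dye displacement; higher means more dye released from RNA so lower well fluorescence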
ABHD4 inh = inhibitors of mouse ABHD4; Q8VD66; purified mABHD4, FP-Rh probe fluorescence polarization; inhibition, % at 8.92 µM; actives 0.54% (n = 370,000); AID 720543;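 active means inhibition exceeding the mean over every tested compound plus 3 SD, cut at about 30% in these data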;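 further: 0% = plate median of compound wells and 100% = S159A mutant with DMSO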
Target sequence (Q8VD66 whole entry, looked up): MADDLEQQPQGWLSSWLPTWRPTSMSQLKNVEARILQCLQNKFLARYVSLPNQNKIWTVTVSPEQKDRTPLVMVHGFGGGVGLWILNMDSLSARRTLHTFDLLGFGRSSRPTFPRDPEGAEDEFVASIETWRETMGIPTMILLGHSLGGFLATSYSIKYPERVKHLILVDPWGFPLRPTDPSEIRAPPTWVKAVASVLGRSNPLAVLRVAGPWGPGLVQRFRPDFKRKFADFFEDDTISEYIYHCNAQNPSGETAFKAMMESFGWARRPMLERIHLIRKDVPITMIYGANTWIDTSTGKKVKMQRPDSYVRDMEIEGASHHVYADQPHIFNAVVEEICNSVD
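Test system: mABHD4 protein | Buffer or medium: HEPES pH 7.0 buffer, 150 mM NaCl, 0.01% Pluronic F-127 | Probe or stimulus: FP-Rh fluorescent activity-based probe, added after compound pre-incubation | Timing: Pre-incubation 45 min, probe exposure 60 min, at 25 °C | Technique: Fluorescence polarization, excitation 525 nm, emission 598 nm, BODIPY TMR filters | Repeats: Single well per compound (singlicate)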
SIAE primary = inhibitors of human sialic acid acetylesterase SIAE; SIAE FP-Rh probe binding, fluorescence polarization; inhibition, % at 9.66 µM; AID 1053197; Q9HAT2; actives 0.69% (n = 370,000);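 active means inhibition above a cutoff: mean of compounds within the control limits plus 3 SD of those, cut at about 17% in these data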;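 further: 0% = plate median of compound wells and 100% = probe without SIAE protein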
PRMT1 inh = PRMT1 (human) inhibition, primary screen; actives 1.3% (n = 370,000); inhibition, % at 2.79 µM; recombinant PRMT1, activity-based probe fluorescence polarization; Q99873;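 active means inhibition above about 21% made by adding two undisclosed values, limit read from the data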
HTRA1 inh = blocks human HTRA1 serine peptidase; recombinant HTRA1, FP-rhodamine activity-based probe, fluorescence polarization; inhibition, % at 5.96 µM; actives 0.5% (n = 340,000); Q92743; in the data active means inhibition above about 36%;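 further: 0% = enzyme with DMSO and 100% = wells lacking enzyme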
PRMT1 inh conf = PRMT1 (human) inhibition, FP confirmation; shares compounds with PRMT1 inh; AID 687036; actives 42% (n = 3,300); inhibition, % at 2.79 µM; recombinant His-PRMT1, activity-based probe fluorescence polarization;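 active means mean inhibition across replicates above the hit cutoff derived for the earlier primary screen, cut at about 22% in these data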
An asterisk follows results filed as active; . = not tested or not shown.

SMILES	rCAG binder	ABHD4 inh	SIAE primary	PRMT1 inh	HTRA1 inh	PRMT1 inh conf
COC(=O)c1ccc(NC(=O)c2nc(S(=O)(=O)Cc3cccc(C)c3)ncc2Cl)cc1	8	-12	-4	52*	-18	38*
O=C(Nc1nc(-c2ccco2)c(-c2ccco2)s1)C1CC(=O)N(c2ccc3c(c2)OCCO3)C1 (stereo not drawn)	30	-1	9	38*	11	10
CC(C)c1ccc(S(=O)(=O)N2CCN(CC(=O)Nc3ccc(Cl)cc3F)CC2)cc1	3	-2	1	4	-4	.
Oc1ccc(/C=N/n2c(-c3ccco3)csc2=Nc2cccnc2)c(O)c1	18	21	5	29*	8	4
O=S(=O)(c1ccc(NCCOc2ccccc2)nc1)N1CCCC1	1	2	6	4	-10	.
Cc1cc(C)c[n+](-c2[nH]c(=O)sc2/C=N/NC([S-])=Nc2ccccc2)c1	-41	19	-1	48*	7	31*
O=C(O)CNC(=O)c1cccc(C(F)(F)F)c1	-1	-5	-6	5	3	.
Cc1nn(C)c(C)c1CS(=O)(=O)c1ccccc1	-2	1	-1	5	1	.
COc1ccc(-c2cc(C3CCN(c4cc(Cl)nc(N)n4)CC3)[nH]n2)cc1	-1	-10	-3	-5	-27	.
Cc1ccc(C(=O)CSC2=C(C#N)C(c3ccco3)C3=C(CCCC3=O)N2)cc1 (stereo not drawn)	17	0	-12	21	6	.
CC(=C/c1ccccc1)/C=N/n1c(-c2ccco2)n[nH]c1=S	32	11	1	32*	2	18
CCOC(=O)CSc1nc(C)c(C(=O)OCC)s1	-8	2	2	-1	-7	.
COCCN1C(=O)c2ccc(C(=O)O)cc2C1=O	-1	5	8	1	0	.
Cc1nc(SCC(=O)c2ccccc2)n[nH]1	1	7	2	54*	-2	43*
Fc1ccccc1/C=N/n1c(COc2ccccc2)n[nH]c1=S	13	4	1	11	-4	.
CCC(C)[C@H](NC(=O)NCCCc1ccccc1)C(=O)OC (stereo partly drawn)	-7	-1	-1	1	2	.
CC(=O)NCCC(=O)Nc1cc(S(=O)(=O)N2CCCCC2)ccc1N1CCCCC1	0	1	-2	1	3	.
O=C(NNc1nc2cc3c(cc2s1)OCO3)c1ccccc1	5	20	7	20	12	.
CC(C)(C)c1nnc(SCC(=O)c2ccccc2)n(N)c1=O	4	0	0	75*	6	57*
CCN(CC)c1ccc(N)cc1S(=O)(=O)Nc1ccccc1OC	3	7	5	46*	17	14
CCn1c(SCC(=O)N(C)c2c(N)n(Cc3ccccc3)c(=O)[nH]c2=O)nc2ccccc21	-6	8	1	27*	-5	27*
O=c1c2ccccc2sn1-c1ccc(Cl)cc1Cl	0	3	2	74*	0	94*
COc1ccc(CNC(=O)CCNS(=O)(=O)c2ccc3[nH]c(=O)oc3c2)cc1	1	1	0	-4	.	.
O=C(CSC1=NCCS1)NC(c1ccccc1)c1ccccc1	3	10	-3	58*	-3	66*
Cc1cc(C)cc(NC(=O)C(Sc2nnc(C)c(=O)[nH]2)c2ccccc2)c1 (stereo not drawn)	27	-6	0	-6	-16	.
SMILES	rCAG binder	ABHD4 inh	SIAE primary	PRMT1 inh	HTRA1 inh	PRMT1 inh conf
CCc1ccc(NC(=O)c2nc(S(=O)(=O)Cc3ccccc3)ncc2Cl)cc1	3	-17	-9	31*	-9	26*
COC(=O)c1ccc2nc(-c3ccco3)c(Cc3cccc(F)c3)n2c1	20	-2	1	43*	.	36*
CCN1CCc2c(sc(NC(=O)Nc3ccc(Cl)c(Cl)c3)c2C(N)=O)C1	19	7	31*	45*	28	5
COc1ccc(Nc2nnc(SCc3cc(=O)n4ccsc4n3)s2)cc1	17	14	-9	29*	8	35*
COc1ccccc1Cc1c(-c2ccc(Cl)cc2)nc2ccc(C)cn12	18	-4	1	2	.	.
C=CCNc1nc(NCCCN2CCCC2=O)c2sc(-c3ccccc3)cc2n1	6	-5	-3	4	.	.
NC(=O)/C(=C/c1ccco1)C(N)=S	0	12	3	53*	-1	22*
O=C(Nc1ccc(S(=O)(=O)N2CCCCC2)cc1)C1CCCN(C(=O)c2ccc(Cl)cc2)C1 (stereo not drawn)	-3	-2	-14	-3	2	.
CCc1cc2c(=O)n(Cc3ccco3)c(SCc3c(C)noc3C)nc2s1	7	-5	7	53*	-37	8
Cc1ccc(-c2cc3nc(-c4ccccc4)cc(N4CCC5(CC4)OCCO5)n3n2)cc1	5	2	-10	-3	-19	.
O=C(Cn1nnc(-c2ccccc2Cl)n1)N/N=C/c1ccc(-c2cccc(Cl)c2)o1	-1	3	-6	1	1	.
COc1cc(-c2nc3ccccn3c2/N=C/c2cccc(OC)c2O)ccc1O	5	11	7	4	5	.
O=C1COc2ccc(C(=O)COC(=O)/C=C/c3ccc(Br)o3)cc2N1	23	-1	1	37*	0	2
Cc1ccc(C(=S)N2CCN(Cc3ccccc3)CC2)s1	-8	-2	2	42*	-8	53*
Cn1c(=O)c(NC2CCCCC2)c2c3c(cccc31)C(=O)c1ccccc1-2	-135	8	-2	77*	-7	41*
CC12CCC(C(=O)N(CSC(=S)N/N=C\c3ccccc3O)C1=O)C2(C)C (stereo not drawn)	30	20	3	25*	26	3
COc1ccc([N+](=O)[O-])cc1N(CC(=O)N1CCOCC1)S(C)(=O)=O	-4	9	-5	-4	4	.
CCN(CC)S(=O)(=O)c1ccc(NC(=O)c2ccc(NS(C)(=O)=O)cc2)cc1	4	-14	-10	2	-8	.
O=C(CCn1cnnn1)Nc1ccc(F)cc1	6	-4	4	0	3	.
CCCCc1c(O)nc(SCC(=O)c2ccccc2)[nH]c1=O	1	3	1	40*	-3	38*
CC1=N/C(=C/c2ccco2)C(=O)O1	9	-6	7	10	3	.
Cc1ccc(OCC(=O)N/N=C\c2ccc(C)o2)c(C)c1	-5	-10	-1	-3	-5	.
O=c1oc(-c2ccc(Cl)cc2[N+](=O)[O-])nc2ccccc12	7	5	3	-2	-11	.
CCN(Cc1ccccc1)C(=O)C1CCN(S(=O)(=O)c2ccc3c(c2)OCCO3)CC1	-3	3	-7	1	-4	.
COc1cccc(-c2nc(=S)c3c(n2Cc2ccco2)CCCC3)c1	14	-6	-10	26*	-18	1
Cn1ccnc1Sc1cc(NCCCO)c([N+](=O)[O-])c2nonc12	-2	6	2	42*	0	26*
COc1ccc(S[C@]2(C(=O)N3CCCC3)CC(=O)N(C(=O)C3CC3)[C@@H]2c2ccc(OC)cc2)cc1	8	-1	-2	38*	.	36*
